# Test results from ChEMBL document CHEMBL4270649 (Eur J Med Chem, 2018).
# Activity calls are given as the source filed them. The rule behind the calls is not given here.
# Legend:
# [1] = molecular target: T1, Dual specificity tyrosine-phosphorylation-regulated kinase 1B (Homo sapiens, UniProt Q9Y463); conditions: 0.25 h, read-out: INH
# [2] = Cytotoxicity against human HeLa cells assessed as cell viability at 10 uM after 3 days by XTT assay relative to control; type: cell-based; conditions: read-out: Activity
# [3] = molecular target: T2, Dual specificity tyrosine-phosphorylation-regulated kinase 1A (Homo sapiens, UniProt Q13627); test: Inhibition of DYRK1A in human HeLa cells harboring GFP-SF3b1-NT assessed as reduction in SF3b1 phosphorylation at T343 residue after 18 hrs by Western blot analysis; type: cell-based
# [4] = Half life in human liver S9 fraction at 0.3 uM in presence of NADP+/UDPGA by LC-MS/MS analysis; type: ADME, subcellular
# Method in brief: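 Compound was incubated with human S9 fraction and samples were taken at defined time points. Remaining parent was quantified by LC-MS/MS: ESI triple quadrupole, RP C18 column, water/acetonitrile with 0.1% TFA, 5–100% B over 7 min at 400 µL/min. Half-life was calculated from the remaining-parent data.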
# [5] = molecular target: T3, Serine/threonine-protein kinase 17A (Homo sapiens) (UniProt Q9UEE5); test: Inhibition of full length human GST-tagged STK17A expressed in baculovirus expression system at 1.25 uM in presence of 100 uM ATP relative to control
# T3 sequence (whole entry): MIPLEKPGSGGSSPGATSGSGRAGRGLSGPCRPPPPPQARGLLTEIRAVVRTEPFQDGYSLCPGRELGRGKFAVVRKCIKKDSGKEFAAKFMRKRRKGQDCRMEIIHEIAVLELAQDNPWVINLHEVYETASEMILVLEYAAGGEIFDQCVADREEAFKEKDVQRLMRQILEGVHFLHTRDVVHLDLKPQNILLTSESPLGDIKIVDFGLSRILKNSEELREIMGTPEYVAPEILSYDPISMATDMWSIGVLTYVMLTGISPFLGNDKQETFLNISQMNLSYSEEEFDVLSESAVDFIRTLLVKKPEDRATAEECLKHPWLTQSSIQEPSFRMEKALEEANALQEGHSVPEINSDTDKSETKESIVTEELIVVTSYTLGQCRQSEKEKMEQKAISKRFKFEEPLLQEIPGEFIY
# [6] = molecular target: Casein kinase I isoform delta (Homo sapiens) (UniProt P48730); test: Inhibition of CK1delta (unknown origin) at 1.25 uM in presence of 100 uM ATP relative to control
# [7] = molecular target: Dual specificity protein kinase CLK1 (Homo sapiens, UniProt P49759); test: Inhibition of recombinant human GST-tagged CLK1 (129 to 484 residues) expressed in Escherichia coli using GRSRSRSRSRSRSRSR as substrate after 15 mins in presence of 15 uM [gamma32P]ATP by phosphor imaging analysis
# Dual specificity protein kinase CLK1, sequence (P49759 whole entry, the tested form may be a part): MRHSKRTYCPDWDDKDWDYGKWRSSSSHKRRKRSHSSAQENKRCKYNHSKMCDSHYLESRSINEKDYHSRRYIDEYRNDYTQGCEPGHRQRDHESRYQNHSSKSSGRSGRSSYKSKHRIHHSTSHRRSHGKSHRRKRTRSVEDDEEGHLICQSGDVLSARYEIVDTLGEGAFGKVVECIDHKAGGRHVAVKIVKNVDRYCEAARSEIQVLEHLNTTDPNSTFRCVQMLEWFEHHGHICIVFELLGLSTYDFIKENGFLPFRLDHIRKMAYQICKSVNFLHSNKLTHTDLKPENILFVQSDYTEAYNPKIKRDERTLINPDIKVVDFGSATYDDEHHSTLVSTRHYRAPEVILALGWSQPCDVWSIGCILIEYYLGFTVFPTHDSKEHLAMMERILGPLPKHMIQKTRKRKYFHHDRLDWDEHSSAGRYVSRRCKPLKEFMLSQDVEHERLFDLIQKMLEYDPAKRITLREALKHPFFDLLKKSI
# [8] = molecular target: SRSF protein kinase 1 (Homo sapiens) (UniProt Q96SB4); test: Inhibition of full length human His-tagged SRPK1 expressed in baculovirus expression system at 1.25 uM in presence of 100 uM ATP relative to control
# SRSF protein kinase 1 (Homo sapiens), sequence (Q96SB4 whole entry): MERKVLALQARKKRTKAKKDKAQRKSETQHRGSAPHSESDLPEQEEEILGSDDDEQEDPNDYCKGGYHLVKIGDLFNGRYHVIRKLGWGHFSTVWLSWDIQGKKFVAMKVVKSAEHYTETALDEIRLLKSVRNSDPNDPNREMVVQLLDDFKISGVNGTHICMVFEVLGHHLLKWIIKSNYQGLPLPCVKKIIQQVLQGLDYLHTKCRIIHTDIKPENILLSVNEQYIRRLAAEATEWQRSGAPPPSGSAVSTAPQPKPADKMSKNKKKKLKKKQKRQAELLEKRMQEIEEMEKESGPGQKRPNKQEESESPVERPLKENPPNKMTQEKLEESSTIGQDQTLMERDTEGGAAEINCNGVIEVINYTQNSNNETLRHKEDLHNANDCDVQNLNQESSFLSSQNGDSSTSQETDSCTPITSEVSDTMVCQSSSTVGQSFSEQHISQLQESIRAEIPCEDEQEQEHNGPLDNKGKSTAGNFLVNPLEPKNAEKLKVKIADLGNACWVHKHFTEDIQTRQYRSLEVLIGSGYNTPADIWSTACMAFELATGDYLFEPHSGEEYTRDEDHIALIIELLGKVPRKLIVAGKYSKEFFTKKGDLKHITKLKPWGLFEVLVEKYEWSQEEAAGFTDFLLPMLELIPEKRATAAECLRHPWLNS
# [9] = molecular target: Homeodomain-interacting protein kinase 1 (Homo sapiens) (UniProt Q86Z02); test: Inhibition of human GST-tagged HIPK1 expressed in baculovirus expression system at 1.25 uM in presence of 100 uM ATP relative to control
# Homeodomain-interacting protein kinase 1 (Homo sapiens), sequence (Q86Z02 whole entry, looked up): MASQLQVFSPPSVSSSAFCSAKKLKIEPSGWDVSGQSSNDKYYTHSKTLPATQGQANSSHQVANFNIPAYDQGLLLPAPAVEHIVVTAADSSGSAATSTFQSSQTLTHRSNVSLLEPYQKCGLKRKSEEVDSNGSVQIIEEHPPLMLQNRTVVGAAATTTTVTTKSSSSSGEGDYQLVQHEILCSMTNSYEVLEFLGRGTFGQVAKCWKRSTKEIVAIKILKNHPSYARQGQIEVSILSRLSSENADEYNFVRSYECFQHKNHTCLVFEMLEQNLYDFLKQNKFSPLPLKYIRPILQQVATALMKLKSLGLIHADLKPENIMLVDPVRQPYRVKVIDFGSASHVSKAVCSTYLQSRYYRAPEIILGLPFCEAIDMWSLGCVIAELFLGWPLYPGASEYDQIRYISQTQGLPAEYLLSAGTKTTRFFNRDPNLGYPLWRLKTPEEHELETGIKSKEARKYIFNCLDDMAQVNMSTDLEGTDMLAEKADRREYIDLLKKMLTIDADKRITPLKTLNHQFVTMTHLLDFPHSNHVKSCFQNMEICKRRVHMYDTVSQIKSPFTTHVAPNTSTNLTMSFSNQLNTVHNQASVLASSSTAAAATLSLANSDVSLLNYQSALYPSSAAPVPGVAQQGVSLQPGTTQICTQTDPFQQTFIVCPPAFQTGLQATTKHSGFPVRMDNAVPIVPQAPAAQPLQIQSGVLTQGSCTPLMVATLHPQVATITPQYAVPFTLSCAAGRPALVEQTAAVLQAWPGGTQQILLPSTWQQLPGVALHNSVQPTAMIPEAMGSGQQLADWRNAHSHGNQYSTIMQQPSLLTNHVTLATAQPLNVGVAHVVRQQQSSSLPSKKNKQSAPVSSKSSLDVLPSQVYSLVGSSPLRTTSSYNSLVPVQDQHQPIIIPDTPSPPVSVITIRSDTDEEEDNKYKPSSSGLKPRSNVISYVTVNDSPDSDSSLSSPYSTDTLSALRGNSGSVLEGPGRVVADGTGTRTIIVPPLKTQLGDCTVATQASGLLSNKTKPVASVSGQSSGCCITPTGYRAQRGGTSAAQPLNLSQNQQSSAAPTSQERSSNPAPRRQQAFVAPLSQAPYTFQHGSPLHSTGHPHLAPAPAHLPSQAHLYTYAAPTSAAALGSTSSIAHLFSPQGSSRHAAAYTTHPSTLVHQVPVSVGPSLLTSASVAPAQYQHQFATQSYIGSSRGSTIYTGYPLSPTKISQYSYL
# [10] = molecular target: BDNF/NT-3 growth factors receptor (Homo sapiens) (UniProt Q16620); test: Inhibition of human His-tagged TRK-B expressed in baculovirus expression system at 1.25 uM in presence of 100 uM ATP relative to control
# [11] = molecular target: Cyclin-dependent kinase 5/CDK5 activator 1 (Homo sapiens) (UniProt Q00535+Q15078); test: Inhibition of full length human GST/His-tagged CDK5/p25 expressed in baculovirus expression system at 1.25 uM in presence of 100 uM ATP by Z'-Lyte assay relative to control
# Cyclin-dependent kinase 5/CDK5 activator 1 (Homo sapiens), sequence (Q00535 whole entry): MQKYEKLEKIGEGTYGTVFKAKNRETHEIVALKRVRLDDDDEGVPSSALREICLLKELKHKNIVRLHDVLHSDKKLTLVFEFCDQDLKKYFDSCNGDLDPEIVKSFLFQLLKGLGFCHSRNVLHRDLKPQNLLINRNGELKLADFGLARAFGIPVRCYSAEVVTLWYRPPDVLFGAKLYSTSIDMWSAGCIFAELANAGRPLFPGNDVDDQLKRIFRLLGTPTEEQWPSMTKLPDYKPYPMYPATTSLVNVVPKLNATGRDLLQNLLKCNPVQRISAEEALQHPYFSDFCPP
# Cyclin-dependent kinase 5/CDK5 activator 1 (Homo sapiens), sequence (Q15078 99-307 partner limits assumed): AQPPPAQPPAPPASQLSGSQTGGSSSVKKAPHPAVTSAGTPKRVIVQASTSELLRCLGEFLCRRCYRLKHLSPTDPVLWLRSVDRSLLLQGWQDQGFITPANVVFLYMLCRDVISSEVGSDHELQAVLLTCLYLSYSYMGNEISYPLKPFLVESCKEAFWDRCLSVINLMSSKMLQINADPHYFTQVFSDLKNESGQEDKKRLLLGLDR
# [12] = Cytotoxicity against human HeLa cells assessed as cell viability at 3 uM after 3 days by XTT assay relative to control; type: cell-based; conditions: read-out: Activity
# [13] = molecular target: Serine/threonine-protein kinase pim-1 (Homo sapiens) (UniProt P11309); test: Inhibition of full length human His-tagged PIM1 expressed in baculovirus expression system at 1.25 uM in presence of 100 uM ATP relative to control
# Serine/threonine-protein kinase pim-1 (Homo sapiens), sequence (P11309 whole entry, looked up): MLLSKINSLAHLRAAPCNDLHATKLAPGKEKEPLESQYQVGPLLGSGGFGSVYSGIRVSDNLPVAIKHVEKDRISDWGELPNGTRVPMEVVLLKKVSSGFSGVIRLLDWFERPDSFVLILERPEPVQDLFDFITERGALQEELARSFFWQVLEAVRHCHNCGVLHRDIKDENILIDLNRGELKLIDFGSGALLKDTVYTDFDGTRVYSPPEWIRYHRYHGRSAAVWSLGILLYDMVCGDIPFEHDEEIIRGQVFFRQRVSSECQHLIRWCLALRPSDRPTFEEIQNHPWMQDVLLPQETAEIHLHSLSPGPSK
# [14] = molecular target: T2, Dual specificity tyrosine-phosphorylation-regulated kinase 1A; test: Inhibition of recombinant human N-terminal His6-tagged DYRK1A expressed in Escherichia coli BL21(DE3) using KKISGRLSPIMTEQ-NH2 as substrate after 15 mins in presence of 15 uM [gamma32P]ATP by phosphor imaging analysis
# [15] = molecular target: T1, Dual specificity tyrosine-phosphorylation-regulated kinase 1B; test: Inhibition of full length recombinant human GST-tagged DYRK1B expressed in baculovirus expression system using KKISGRLSPIMTEQ-NH2 as substrate after 15 mins in presence of 15 uM [gamma32P]ATP by phosphor imaging analysis
# [16] = molecular target: Dual specificity protein kinase CLK2 (Homo sapiens) (UniProt P49760); test: Inhibition of human GST-tagged CLK2 expressed in baculovirus expression system at 1.25 uM in presence of 100 uM ATP relative to control
# Dual specificity protein kinase CLK2 (Homo sapiens), sequence (P49760 whole entry, looked up): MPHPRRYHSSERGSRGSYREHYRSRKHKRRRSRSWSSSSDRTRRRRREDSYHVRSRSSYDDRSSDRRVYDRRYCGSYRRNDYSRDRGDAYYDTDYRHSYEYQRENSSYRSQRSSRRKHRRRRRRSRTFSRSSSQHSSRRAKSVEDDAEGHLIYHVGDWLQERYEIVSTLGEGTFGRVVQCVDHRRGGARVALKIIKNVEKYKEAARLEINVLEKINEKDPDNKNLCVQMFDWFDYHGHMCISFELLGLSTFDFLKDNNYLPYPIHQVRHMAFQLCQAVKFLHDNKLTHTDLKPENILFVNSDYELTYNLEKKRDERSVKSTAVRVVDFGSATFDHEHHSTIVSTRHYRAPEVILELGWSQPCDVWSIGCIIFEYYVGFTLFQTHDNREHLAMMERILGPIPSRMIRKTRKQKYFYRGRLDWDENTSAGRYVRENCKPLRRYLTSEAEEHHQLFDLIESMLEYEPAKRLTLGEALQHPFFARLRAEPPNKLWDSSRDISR
# [17] = Cytotoxicity against human HeLa cells assessed as cell viability at 1 uM after 3 days by XTT assay relative to control; type: cell-based; conditions: read-out: Activity
# [18] = molecular target: Myosin light chain kinase 2, skeletal/cardiac muscle (Homo sapiens) (UniProt Q9H1R3); test: Inhibition of human full length GST-tagged MLCK2 expressed in baculovirus expression system at 1.25 uM in presence of 100 uM ATP relative to control
# Myosin light chain kinase 2, skeletal/cardiac muscle (Homo sapiens), sequence (Q9H1R3 whole entry): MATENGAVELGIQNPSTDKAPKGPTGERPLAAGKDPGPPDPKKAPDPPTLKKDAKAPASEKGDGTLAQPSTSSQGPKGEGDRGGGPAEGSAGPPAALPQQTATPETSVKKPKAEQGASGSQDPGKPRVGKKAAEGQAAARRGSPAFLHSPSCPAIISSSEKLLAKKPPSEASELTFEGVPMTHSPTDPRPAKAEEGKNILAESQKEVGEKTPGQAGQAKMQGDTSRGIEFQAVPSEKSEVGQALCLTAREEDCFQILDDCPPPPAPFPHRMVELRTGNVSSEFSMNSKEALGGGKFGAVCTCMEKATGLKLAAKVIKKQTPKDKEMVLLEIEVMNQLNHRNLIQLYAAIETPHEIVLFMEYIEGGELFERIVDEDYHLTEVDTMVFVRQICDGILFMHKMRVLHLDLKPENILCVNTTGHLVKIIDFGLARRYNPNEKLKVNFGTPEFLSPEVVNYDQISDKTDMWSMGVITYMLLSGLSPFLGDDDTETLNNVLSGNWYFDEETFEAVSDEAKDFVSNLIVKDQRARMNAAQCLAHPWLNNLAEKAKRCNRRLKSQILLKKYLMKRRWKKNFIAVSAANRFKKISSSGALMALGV
# [19] = molecular target: T4, Serine/threonine-protein kinase haspin (Homo sapiens, UniProt Q8TF76); test: Inhibition of human GST-tagged haspin expressed in baculovirus expression system in presence of 100 uM ATP
# T4 sequence (Q8TF76 whole entry): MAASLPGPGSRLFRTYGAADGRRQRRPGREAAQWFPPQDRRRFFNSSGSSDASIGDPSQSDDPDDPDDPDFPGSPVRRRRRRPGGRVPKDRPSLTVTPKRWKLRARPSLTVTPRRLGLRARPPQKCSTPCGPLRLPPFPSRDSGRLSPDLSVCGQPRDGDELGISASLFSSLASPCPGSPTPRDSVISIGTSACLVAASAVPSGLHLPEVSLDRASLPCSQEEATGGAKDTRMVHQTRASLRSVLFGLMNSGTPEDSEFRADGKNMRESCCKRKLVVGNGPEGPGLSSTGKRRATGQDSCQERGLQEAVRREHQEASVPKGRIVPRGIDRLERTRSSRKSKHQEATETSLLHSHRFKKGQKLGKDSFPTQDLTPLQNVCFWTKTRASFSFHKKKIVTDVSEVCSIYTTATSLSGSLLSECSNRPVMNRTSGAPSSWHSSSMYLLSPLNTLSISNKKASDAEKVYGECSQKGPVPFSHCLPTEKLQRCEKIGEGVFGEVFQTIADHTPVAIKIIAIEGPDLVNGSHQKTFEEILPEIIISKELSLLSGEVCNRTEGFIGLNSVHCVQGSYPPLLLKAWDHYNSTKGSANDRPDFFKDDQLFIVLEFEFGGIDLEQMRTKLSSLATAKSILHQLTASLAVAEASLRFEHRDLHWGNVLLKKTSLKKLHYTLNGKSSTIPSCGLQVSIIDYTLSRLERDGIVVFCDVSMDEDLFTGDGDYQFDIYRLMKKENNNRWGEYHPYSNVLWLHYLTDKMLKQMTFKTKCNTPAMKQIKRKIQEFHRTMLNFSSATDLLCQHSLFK
# [20] = molecular target: T2, Dual specificity tyrosine-phosphorylation-regulated kinase 1A; test: Inhibition of recombinant human N-terminal His6-tagged DYRK1A expressed in Escherichia coli BL21(DE3) at 1.25 uM using KKISGRLSPIMTEQ-NH2 as substrate after 15 mins in presence of 15 uM [gamma32P]ATP by phosphor imaging analysis relative to control
# [21] = molecular target: T4, Serine/threonine-protein kinase haspin; test: Inhibition of human GST-tagged haspin expressed in baculovirus expression system at 1.25 uM in presence of 100 uM ATP relative to control
# T1 sequence (Q9Y463 whole entry): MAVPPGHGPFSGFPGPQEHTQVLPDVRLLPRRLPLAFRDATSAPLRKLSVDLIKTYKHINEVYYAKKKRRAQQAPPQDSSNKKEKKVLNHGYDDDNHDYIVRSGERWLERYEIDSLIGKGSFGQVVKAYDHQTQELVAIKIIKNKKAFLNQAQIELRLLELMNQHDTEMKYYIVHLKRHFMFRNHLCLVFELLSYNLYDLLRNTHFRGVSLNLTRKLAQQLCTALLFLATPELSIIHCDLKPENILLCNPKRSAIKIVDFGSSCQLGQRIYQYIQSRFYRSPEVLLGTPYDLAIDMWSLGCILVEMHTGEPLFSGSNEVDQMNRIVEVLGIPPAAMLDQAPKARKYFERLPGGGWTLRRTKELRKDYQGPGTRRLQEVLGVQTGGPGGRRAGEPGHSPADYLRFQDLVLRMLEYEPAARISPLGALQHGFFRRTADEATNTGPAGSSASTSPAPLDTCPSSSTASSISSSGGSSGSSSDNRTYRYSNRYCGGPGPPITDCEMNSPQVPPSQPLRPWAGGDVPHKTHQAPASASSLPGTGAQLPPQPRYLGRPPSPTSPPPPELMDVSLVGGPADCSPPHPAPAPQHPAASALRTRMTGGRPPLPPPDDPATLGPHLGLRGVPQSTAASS
SMILES,inhibition at 0.25 µM [1] [%],IC50 [15] [nM],further results
CCn1cc(-c2csc(-c3cncc(NC(=O)C4CC4)c3)c2)cn1,57,–,–
O=C(Nc1cncc(-c2cc(-c3cccnc3)cs2)c1)C1CC1,40,72.9,"viability at 72 h, 10 µM [2]: 98%; IC50 [3]: 43 nM; inhibition [3]: Dose-dependent effect; half-life at 0.3 µM [4]: 144 min; inhibition [5]: 51.3%; inhibition [6]: 4%; IC50 [7]: 270 nM; inhibition [8]: 2%; inhibition [9]: 1%; inhibition [10]: 8%; inhibition [11]: 1%; viability at 72 h, 3 µM [12]: 102%; inhibition [13]: inactive; IC50 [14]: 3.2 nM; inhibition [16]: 21%; viability at 72 h, 1 µM [17]: 99%; inhibition [18]: 12.1%; IC50 [19]: 76.3 nM; inhibition [20]: 89%; inhibition at 1.25 µM [21]: 72%"
CC(=O)Nc1cncc(-c2cc(-c3cccnc3)cs2)c1,40.3,–,"viability at 72 h, 10 µM [2]: 83%; viability at 72 h, 3 µM [12]: 95%; viability at 72 h, 1 µM [17]: 98%"
CCN(C(=O)C1CC1)c1cncc(-c2cc(-c3cccnc3)cs2)c1,14.6,–,–
O=C(Nc1cncc(-c2cccs2)c1)C1CC1,0,–,–
O=C(Nc1cncc(-c2cc(-c3cn[nH]c3)cs2)c1)C1CC1,58.1,138,half-life at 0.3 µM [4]: 147 min
O=C(CN1CCOCC1)Nc1cncc(-c2cc(-c3cccnc3)cs2)c1,13.9,–,–
CN(C(=O)C1CC1)c1cncc(-c2cc(-c3cccnc3)cs2)c1,0.9,–,–
O=C(Nc1cncc(-c2cc(-c3cccnc3)cs2)c1)C1CCCCC1,51,–,–
Cn1cc(-c2csc(-c3cncc(NC(=O)C4CC4)c3)c2)cn1,78.6,67.1,–
O=C(CN1CCCCC1)Nc1cncc(-c2cc(-c3cccnc3)cs2)c1,51.8,–,–
CN[C@@H]1C[C@H]2O[C@@](C)([C@@H]1OC)n1c3ccccc3c3c4c(c5c6ccccc6n2c5c31)C(=O)NC4 [STAUROSPORINE],–,–,"viability at 72 h, 1 µM [17]: 33%"
CC(C)n1cc(-c2csc(-c3cncc(NC(=O)C4CC4)c3)c2)cn1,0.7,–,–
O=C(Nc1cncc(-c2cc(-c3cccnc3)cs2)c1)C1CCC1,81,219,–
O=C(Nc1cncc(-c2cc(-c3cccnc3)cs2)c1)C1CCNC1 (stereo not given),62.7,132,–
CCCn1cc(-c2csc(-c3cncc(NC(=O)C4CC4)c3)c2)cn1,65.7,98.8,–
O=C(Cc1nnn[nH]1)Nc1cncc(-c2cc(-c3cccnc3)cs2)c1,38.5,–,–
CC(C)(C)OC(=O)N1CCC(C(=O)Nc2cncc(-c3cc(-c4cccnc4)cs3)c2)C1 (stereo not given),34.9,–,–
CS(=O)(=O)Nc1cncc(-c2cc(-c3cccnc3)cs2)c1,23.5,–,–
CCC(=O)Nc1cncc(-c2cc(-c3cccnc3)cs2)c1,49.3,–,–
